# Source: ChEMBL document CHEMBL2086314, “Synthesis and anticonvulsant activity of new N-Mannich bases derived from 3-(2-fluorophenyl)- and 3-(2-bromophenyl)-pyrrolidine-2,5-diones. Part II” (Bioorg Med Chem, 2012)
# Experiments:
# Mus musculus [1] = assay: Anticonvulsant activity in CF-1 albino mouse assessed as protection against 6 Hz psychomotor seizure at 100 mg/kg, ip measured after 2 hrs; type: functional; settings: route intraperitoneal
# Method in brief: (§1)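 6-Hz psychomotor seizure in male CF-1 mice, compound suspended in 0.5% methylcellulose/water, given ip (100 or 75 mg/kg). Corneal stimulation with 0.2 ms monopolar rectangular pulses at 6 Hz for 3 s, 32 mA, constant-current device. Protected if normal exploratory behaviour resumes within 10 s. Tested 0.25–4 h after dosing; value is mice protected out of four.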
# Mus musculus [2] = assay: Neurotoxicity in CF-1 albino mouse assessed as motor impairment at 300 mg/kg, ip measured after 4 hrs by rotarod test; type: toxicity, organism-based; parameters: dose 300 mg/kg, route intraperitoneal; settings: in vivo
# Method in brief: (§2)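 Rotarod neurotoxicity in male CF-1 mice given ip doses of 30, 100 or 300 mg/kg (0.5% methylcellulose suspension), examined 0.5 and 4 h after dosing. Impairment means failing to hold balance on the rod for 1 min. Value is the minimum dose causing toxicity in half or more of the animals; response comments are recorded.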
# Rattus norvegicus [3] = assay: Neurotoxicity in Sprague-Dawley rat assessed as motor impairment at 30 mg/kg, po by rotarod test; type: toxicity, organism-based; parameters: dose 30 mg/kg, route oral; settings: in vivo
# Method in brief: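 Male Sprague–Dawley rats, four animals, oral 30 mg/kg in 0.5% methylcellulose/water. Motor impairment on the rotarod (failure to keep balance for 1 min) assessed alongside MES at five times from 0.25 to 4 h.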
# Mus musculus [4] = assay: Anticonvulsant activity in ip dosed CF-1 albino mouse assessed as protection against subcutaneous pentylenetetrazol-induced seizures measured after 4 hrs; type: functional; settings: read-out: MED
# Method in brief: (§3)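 scPTZ test in male CF-1 mice. Compound suspended in 0.5% methylcellulose/water, ip at 30, 100 or 300 mg/kg. Pentylenetetrazole 85 mg/kg (CD97, clonic seizures lasting at least 5 s) given subcutaneously at the test time, read at 0.5 and 4 h. Value is the minimum dose protecting half or more of the animals.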
# Mus musculus [5] = assay: Anticonvulsant activity in ip dosed CF-1 albino mouse assessed as protection from maximal electric shock-induced seizures measured after 4 hrs; type: functional; settings: read-out: MED
# Method in brief: (§4)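 Male CF-1 mice dosed ip at 30, 100 or 300 mg/kg, suspension in 0.5% methylcellulose/water. MES: corneal electrodes primed with electrolyte containing anaesthetic, 50 mA, 60 Hz, 0.2 s. Examined 0.5 and 4 h after dosing. Value is the minimum dose protecting half or more of the animals.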
# Rattus norvegicus [6] = assay: Anticonvulsant activity in Sprague-Dawley rat assessed as protection from maximum electric shock-induced seizures at 30 mg/kg, po measured after 2 hrs; type: functional
# Method in brief: (§5)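 Male Sprague–Dawley rats, four per group, given 30 mg/kg orally as a suspension in 0.5% methylcellulose/water. MES stimulus 150 mA, 60 Hz, 0.2 s via corneal electrodes. Tested at 0.25, 0.5, 1, 2 and 4 h; value is rats protected out of four.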
# [7] = Neurotoxicity in ip dosed CF-1 albino mouse assessed as motor impairment by rotarod test; type: toxicity, organism-based; settings: in vivo
# Mus musculus [8] = assay: Anticonvulsant activity in ip dosed CF-1 albino mouse assessed as protection against 6 Hz psychomotor seizures; type: functional
# Method in brief: (§6)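 6-Hz test (32 mA, 0.2 ms pulses at 6 Hz for 3 s, corneal) in male CF-1 mice dosed ip. Quantified at the time of peak effect in groups of eight across at least three doses giving 10–90% effect. ED50 and TD50 (minimal neurological toxicity) obtained by regression; PI = TD50/ED50.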
# Mus musculus [9] = organism: Mus musculus; assay: Protective index, ratio of TD50 for CF-1 albino mouse to ED50 for CF-1 albino mouse assessed as protection from 6 Hz psychomotor seizure; type: functional; method in brief: as §6
# Mus musculus [10] = assay: Neurotoxicity in CF-1 albino mouse assessed as myoclonic jerks at 300 mg/kg, ip measured after 4 hrs by rotarod test; type: toxicity, organism-based; parameters: dose 300 mg/kg, route intraperitoneal; settings: in vivo
# Rattus norvegicus [11] = assay: Anticonvulsant activity in Sprague-Dawley rat assessed as protection from maximum electric shock-induced seizures at 30 mg/kg, po measured after 0.25 hrs; type: functional; method in brief: as §5
# Rattus norvegicus [12] = assay: Anticonvulsant activity in Sprague-Dawley rat assessed as protection from maximum electric shock-induced seizures at 30 mg/kg, po measured after 4 hrs; type: functional; method in brief: as §5
# Mus musculus [13] = assay: Anticonvulsant activity in ip dosed CF-1 albino mouse assessed as protection from maximal electric shock-induced seizures measured after 0.5 hrs; type: functional; settings: read-out: MED; method in brief: as §4
# Mus musculus [14] = assay: Neurotoxicity in CF-1 albino mouse assessed as loss of […] reflex at 300 mg/kg, ip measured after 0.5 hrs by rotarod test; type: toxicity, organism-based; parameters: dose 300 mg/kg, route intraperitoneal; settings: in vivo; method in brief: as §2
# Mus musculus [15] = assay: Anticonvulsant activity in ip dosed 6 Hz psychomotor-induced seizure in CF-1 albino mouse assessed as time of peak effect; type: functional
# Mus musculus [16] = assay: Anticonvulsant activity in CF-1 albino mouse assessed as protection against 6 Hz psychomotor seizure at 100 mg/kg, ip measured after 0.5 hrs; type: functional; settings: route intraperitoneal; method in brief: as §1
# Rattus norvegicus [17] = assay: Anticonvulsant activity in Sprague-Dawley rat assessed as protection from maximum electric shock-induced seizures at 30 mg/kg, po measured after 0.5 hrs; type: functional; method in brief: as §5
# Mus musculus [18] = assay: Anticonvulsant activity in CF-1 albino mouse assessed as protection against 6 Hz psychomotor seizure at 100 mg/kg, ip measured after 1 hr; type: functional; settings: route intraperitoneal; method in brief: as §1
# Mus musculus [19] = assay: Neurotoxicity in ip dosed CF-1 albino mouse assessed as motor impairment measured after 0.5 hrs by rotarod test; type: toxicity, organism-based; settings: in vivo; method in brief: as §2
# Mus musculus [20] = assay: Anticonvulsant activity in CF-1 albino mouse assessed as protection against 6 Hz psychomotor seizure at 100 mg/kg, ip measured after 0.25 hrs; type: functional; settings: route intraperitoneal; method in brief: as §1
# Mus musculus [21] = assay: Anticonvulsant activity in ip dosed CF-1 albino mouse assessed as protection against subcutaneous pentylenetetrazol-induced seizures measured after 0.5 hrs; type: functional; settings: read-out: MED; method in brief: as §3
# Mus musculus [22] = assay: Neurotoxicity in CF-1 albino mouse assessed as inability to grasp rotarod at 300 mg/kg, ip measured after 0.5 hrs by rotarod test; type: toxicity, organism-based; parameters: dose 300 mg/kg, route intraperitoneal; settings: in vivo; method in brief: as §2
# Rattus norvegicus [23] = assay: Anticonvulsant activity in Sprague-Dawley rat assessed as protection from maximum electric shock-induced seizures at 30 mg/kg, po measured after 1 hr; type: functional; method in brief: as §5
# Mus musculus [24] = assay: Anticonvulsant activity in CF-1 albino mouse assessed as protection against 6 Hz psychomotor seizure at 100 mg/kg, ip measured after 4 hrs; type: functional; settings: route intraperitoneal; method in brief: as §1
smiles,measurement,setting,value
O=C1CC(c2ccccc2F)C(=O)N1CN1CCOCC1 (racemic),Activity,Mus musculus [1],75%
same,Activity,Mus musculus [2],Non-toxic
same,Activity,Rattus norvegicus [3],Non-toxic
same,minimal effective dose,Mus musculus [4],300 mg/kg
same,minimal effective dose,Mus musculus [5],100 mg/kg
same,Activity,Rattus norvegicus [6],50%
same,TD50,[7],253 mg/kg
same,ED50,Mus musculus [8],103 mg/kg
same,Ratio TD50/ED50,Mus musculus [9],2.46
same,Activity,Mus musculus [10],Toxic
same,Activity,Rattus norvegicus [11],25%
same,Activity,Rattus norvegicus [12],25%
same,minimal effective dose,Mus musculus [13],100 mg/kg
same,Activity,Mus musculus [14],Toxic
same,Time,Mus musculus [15],4 h
same,Activity,Mus musculus [16],100%
same,Activity,Rattus norvegicus [17],25%
same,Activity,Mus musculus [18],100%
same,MTC,Mus musculus [19],300 mg/kg
same,Activity,Mus musculus [20],100%
same,minimal effective dose,Mus musculus [21],300 mg/kg
same,Activity,Mus musculus [22],Toxic
same,Activity,Rattus norvegicus [23],50%
same,Activity,Mus musculus [24],25%
